Measurements reported in publication PMC9417066 (Nanoscale Advances, 2021).

Tests used:
[1] = Solubility in pure water at room temperature; format: physicochemical; conditions: for solubility: water; for Soluble or not at R.T.: room temperature
[2] = Storage modulus / gel forming of peptide gel with PBS; format: physicochemical
TEM of peptide hydrogel = format: physicochemical; conditions: 6 mg ml^-1 peptide, hydrogel with PBS, 1% phosphotungstic acid stain
In short: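 Peptide was dissolved in pure water at 6 mg ml−1, then 10× PBS was added to give at most 1× PBS. The resulting hydrogel was dropped onto a copper grid and the excess blotted with filter paper. It was negatively stained with 1% phosphotungstic acid for 15 s, air-dried and imaged by transmission electron microscopy.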

[3] = system: gastric or colon submucosal layer; test: Mucosal elevation by submucosal injection; format: in vivo; conditions: 0.5 ml of 1% w/v PRVDP9 or 10 mg ml^-1 sodium hyaluronate, rabbit, 30 min

Row | Compound | solubility [1] [mg/mL] | Soluble or not at R.T. ([1]; 1% w/v) | Gel forming ([2]; 1% w/v peptide) | Soluble or not at R.T. ([1]; 2% w/v) | Gel forming ([2]; 2% w/v peptide) | further results
1 | CC(=O)N[C@@H](CCCNC(=N)N)C(=O)N[C@@H](C)C(=O)N[C@@H](CC(=O)O)C(=O)N[C@@H](C)C(=O)N[C@@H](CCCNC(=N)N)C(=O)N[C@@H](C)C(=O)N[C@@H](CC(=O)O)C(=O)N[C@@H](C)C(=O)N[C@@H](CCCNC(=N)N)C(=O)N[C@@H](C)C(=O)N[C@@H](CC(=O)O)C(=O)N[C@@H](C)C(=O)N[C@@H](CCCNC(=N)N)C(=O)N[C@@H](C)C(=O)N[C@@H](CC(=O)O)C(=O)N[C@@H](C)C(N)=O [RADA16, AC-RADARADARADARADA-NH2, reference compound] | < 30 |  |  |  |  | Concentration of peptide solution at which it self-assembled into a gel ([2]; peptide solution, without triggering): 3 % w/v
2 | Ac-PKIEIKIEP-NH2 [PKIEP9, AC-PKIEIKIEP-amide] |  | Yes | No |  |  | Soluble or not at R.T. ([1]; 0.5% w/v): Yes; Gel forming ([2]; 0.5% w/v peptide): No
3 | Ac-PKLDLKLDP-NH2 [PKLDP9, AC-PKLDLKLDP-amide] |  | Yes | No | Yes | No | 
4 | Ac-PKVEVKVEP-NH2 [PKVEP9, AC-PKVEVKVEP-amide] | ≥ 40 | Yes | Yes | Yes | Yes | 
5 | Ac-PRIDIRIDP-NH2 [PRIDP9, AC-PRIDIRIDP-amide] |  | Yes | No | Yes | No | 
6 | Ac-PRVDVRVDP-NH2 [PRVDP9, AC-PRVDVRVDP-NH2] | ≥ 40 | Yes | Yes | Yes | Yes | Solubility (comparison, in words) [1]: superior solubility as compared with PRVD9; Nanostructure by TEM (TEM of peptide hydrogel): formed a dense nanofiber scaffold; Gel forming when mixed with PBS (vial turned upside down) ([2]; 1%, 2%, 3% w/v in pure water, 10× PBS added to not exceed 1×, stand 10 seconds): good gel-forming ability; Storage modulus of peptide gel (in words) ([2]; 3% w/v peptide, gel with PBS, recorded at 1 Hz): almost equivalent to that of 2.5% w/v RADA; HE staining of colonic mucosa after submucosal injection [3]: showed a bulge, and the cavity was evenly filled with red-stained self-assembling peptides
7 | Ac-PRVEVRVEP-NH2 [PRVEP9, Ac-PRVEVRVEP-amide] |  | No |  |  |  | Soluble or not at R.T. ([1]; 0.5% w/v): No
8 | Ac-RVDVRVDV-NH2 [RVDV8, AC-RVDVRVDV-NH2] | < 30 |  |  |  |  | 
9 | Ac-VRVDVRVDV-NH2 [VRVDV9, AC-VRVDVRVDV-NH2] | < 30 |  |  |  |  | 
